A short description of assay [1]: Inhibition of RNA polymerase 2 in human HeLaScribe nuclear extracts after 1 hr. Put shortly:
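HeLaScribe nuclear extract transcription with CMV(+) template DNA, 3 mM MgCl2, 400 μM CTP/GTP/UTP, 25 μM [33P]ATP. Inhibitor preincubated 5 min at 30 °C, then 1 h at 30 °C. Products run on 6% urea–polyacrylamide gel; full-length transcript quantified; IC50 is 50% product decrease.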

In another assay the test system is C6. Description: Cytotoxicity against rat C6 cells after 3 days by MTT assay. The format is functional, cell-based. As to conditions: C6, 72 h. On the technique in general: Tetrazolium assays rely on reduction of a dye to a coloured formazan, in cell work by metabolically active cells.
For assay [2], the system named is K562. Kind of assay: Cytotoxicity against human K562 cells after 3 days by MTT assay. Type of assay: functional, cell-based. The conditions noted are these: K562, 72 h.
For the next assay, the system named is SK-MEL-2. Kind of assay: Cytotoxicity against human SK-MEL-2 cells after 3 days by MTT assay. As to conditions: SK-MEL-2, 72 h. Type of assay: functional, cell-based.
Another assay concerns BV-173. Kind of assay: Cytotoxicity against human BV173 cells after 3 days by MTT assay. Type of assay: functional, cell-based. The conditions noted are these: BV-173, 72 h.
Assay [3] can be described thus: Cytostatic activity against human Hs578 cells after 5 days by SRB assay. Type of assay: functional. The conditions noted are these: Hs578, 120 h. Put shortly: (§1)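 Cells seeded per line density, overnight at 37 °C; day-zero plate TCA-fixed. 5-fold serial dilutions added, 5-day incubation; TCA fixation, 0.057% SRB in 1% acetic acid 30 min, dye dissolved in 10 mM Tris pH 10.5, A500. Growth relative to day-zero and untreated; GIC50 from sigmoidal dose–response fit; mean of two independent experiments.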
For orientation: In SRB staining, fixed cells bind dye roughly in proportion to their protein.

Assay [4] can be described thus: Cytotoxicity against human NCI-H146 cells after 3 days by MTT assay. The format is functional, cell-based. The conditions noted are these: NCI-H146, 72 h.
For assay [5], the system named is PC-3. Description: Cytotoxicity against human PC3 cells after 3 days by MTT assay. Type of assay: functional, cell-based. The conditions noted are these: PC-3, 72 h.
A further assay has as its system HL-60. Description: Cytotoxicity against human HL60 cells after 3 days by XTT assay. The conditions noted are these: HL-60, 72 h. The format is functional, cell-based. In outline: (§2)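 Suspension-grown cell lines, 3-day compound incubation; viability read by XTT metabolic assay; IC50 averaged from four independent experiments.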
Another assay has as its system EL4. Description: Cytotoxicity against mouse EL4 cells after 3 days by MTT assay. The format is functional, cell-based. As to conditions: EL4, 72 h.
The nature of assay [6]: Cytotoxicity against human HeLaS3 cells after 3 days by XTT assay. The format is functional, cell-based. The conditions noted are these: HeLa S3, 72 h. Put shortly: as §2
The next assay concerns BJ. Description: Cytotoxicity against human BJ cells after 3 days by MTT assay. The format is cell-based. The conditions noted are these: 72 h.
Assay [7] is described as follows: Cytotoxicity against human U87MG cells after 3 days by MTT assay. The format is functional, cell-based, U-87MG ATCC. The conditions noted are these: U-87 MG, 72 h.
For a further assay, the system named is HPAC. Description: Cytotoxicity against human HPAC cells after 3 days by MTT assay. The conditions noted are these: 72 h. Type of assay: functional, cell-based.
Assay [8] in a line: Cytotoxicity against human MES-SA cells after 3 days by MTT assay. The format is functional, cell-based. As to conditions: 72 h.
Assay [9] deals with K562. Kind of assay: Cytotoxicity against human paclitaxel resistant K562 cells after 3 days by MTT assay. The format is functional, cell-based. The conditions noted are these: K562, 72 h.
The subject of a further assay is LNCaP. Kind of assay: Cytotoxicity against human LNCAP cells after 3 days by MTT assay. As to conditions: 72 h. The format is functional, cell-based.
Assay [10] concerns PC-3. Kind of assay: Cytostatic activity against human PC3 cells after 5 days by SRB assay. Type of assay: functional. The conditions noted are these: PC-3, 120 h. In outline:
as §1

For a further assay, the system named is HT-29. Description: Cytotoxicity against human HT-29 cells after 3 days by MTT assay. As to conditions: HT-29, 72 h. Type of assay: functional, cell-based.
The test system of another assay is MCF7. Kind of assay: Cytotoxicity against human MCF7 cells after 3 days by MTT assay. Type of assay: functional, cell-based. The conditions noted are these: MCF7, 72 h.
Assay [11] has as its system BT-549. Kind of assay: Cytotoxicity against human BT549 cells after 3 days by MTT assay. As to conditions: BT-549, 72 h. The format is functional, cell-based.
Assay [12] can be described thus: Cytotoxicity against mouse P388D1 cells after 3 days by MTT assay. The format is functional, cell-based. As to conditions: P388D1, 72 h.
The test system of the next assay is CT26. Description: Cytotoxicity against mouse CT26 cells after 3 days by MTT assay. Type of assay: functional, cell-based. As to conditions: CT26, 72 h.
The subject of the next assay is A549. Description: Cytostatic activity against human A549 cells after 5 days by SRB assay. The format is functional. As to conditions: A549, 120 h. In outline:
as §1

The next assay has as its system SK-N-AS. Kind of assay: Cytotoxicity against human SK-N-AS cells after 3 days by MTT assay. Type of assay: functional, cell-based. The conditions noted are these: 72 h.
For the next assay, the system named is CCRF-CEM. Description: Cytotoxicity against human CCRF-CEM cells after 3 days by XTT assay. The format is functional, cell-based. As to conditions: 72 h. In outline: as §2
Assay [13] in a line: Cytotoxicity against human CEM-DNR-bulk cells after 3 days by MTT assay. Type of assay: functional, cell-based. As to conditions: 72 h.
The subject of the next assay is NCI-H23. Description: Cytostatic activity against human NCI-H23 cells after 5 days by SRB assay. Type of assay: functional. The conditions noted are these: NCI-H23, 120 h. Put shortly:
as §1

For another assay, the system named is HCT-116. Kind of assay: Cytostatic activity against human HCT116 cells after 5 days by SRB assay. The format is functional. The conditions noted are these: HCT-116, 120 h. Put shortly: as §1
A further assay has as its system HeLa. Kind of assay: Cytotoxicity against human HeLa cells after 3 days by MTT assay. Type of assay: functional, cell-based. As to conditions: 72 h.
For the next assay, the system named is L1210. Kind of assay: Cytotoxicity against mouse L1210 cells after 3 days by MTT assay. As to conditions: L1210, 72 h. The format is functional, cell-based.
The test system of another assay is SK-OV-3. Kind of assay: Cytotoxicity against human SKOV3 cells after 3 days by MTT assay. Type of assay: functional, cell-based. As to conditions: SK-OV-3, 72 h.
The next assay concerns the target Adenosine kinase (Homo sapiens, UniProt P55263). Description: Inhibition of human ADK using [3H]-adenosine by scintillation counting.
A further assay concerns MT4. Kind of assay: Cytostatic activity against human MT4 cells after 5 days by SRB assay. The format is functional. As to conditions: MT4, 120 h.
The subject of assay [14] is BT-549. Description: Cytostatic activity against human BT549 cells after 5 days by SRB assay. The format is functional. The conditions noted are these: BT-549, 120 h. In outline: as §1
The next assay deals with MDA-MB-231. Kind of assay: Cytotoxicity against human MDA-MB-231 cells after 3 days by MTT assay. The format is functional, cell-based. As to conditions: MDA-MB-231, 72 h.

The structures appear in SMILES notation.

In general, IC50 refers to the concentration that inhibits the measured activity by half. Broadly, the GI50 is the concentration giving 50% growth inhibition.

Sequence of Adenosine kinase (P55263 whole entry): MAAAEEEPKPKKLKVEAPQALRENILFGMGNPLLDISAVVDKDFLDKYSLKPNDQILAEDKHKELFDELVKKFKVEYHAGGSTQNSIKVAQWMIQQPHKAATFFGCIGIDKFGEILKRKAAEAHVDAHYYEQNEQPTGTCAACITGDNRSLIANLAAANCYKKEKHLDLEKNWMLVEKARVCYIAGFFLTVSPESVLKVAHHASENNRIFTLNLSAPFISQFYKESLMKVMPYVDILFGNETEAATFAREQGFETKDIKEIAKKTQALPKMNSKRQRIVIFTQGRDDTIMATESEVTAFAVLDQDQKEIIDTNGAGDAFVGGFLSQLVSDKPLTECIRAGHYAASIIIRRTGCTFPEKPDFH

In turn, `CC[C@H](C)[C@@H]1NC(=O)CNC(=O)[C@@H]2Cc3c([nH]c4cc(O)ccc34)[S+]([O-])C[C@@H](NC(=O)CNC1=O)C(=O)N[C@@H](CC(N)=O)C(=O)N1C[C@H](O)C[C@H]1C(=O)N[C@@H]([C@@H](C)[C@@H](O)CO)C(=O)N2` (stereo partly drawn) [alpha-Amanitin] yielded an IC50 in assay [1] of 2.2 ng/mL.

As to `Nc1ncnc2c1c(-c1ccoc1)cn2[C@@H]1O[C@H](COP(=O)(O)OP(=O)(O)OP(=O)(O)O)[C@@H](O)[C@H]1O`, in assay [1] (read-out: IC50), the IC50 was above 400000 nM.

Regarding `Nc1ncnc2c1c(-c1ccco1)cn2[C@@H]1O[C@H](COP(=O)(O)OP(=O)(O)OP(=O)(O)O)[C@@H](O)[C@H]1O`, in assay [1] (read-out: IC50), the IC50 amounted to 148000 nM.

Consider `Nc1ncnc2c1c(-c1cccs1)cn2[C@@H]1O[C@H](COP(=O)(O)OP(=O)(O)OP(=O)(O)O)[C@@H](O)[C@H]1O`, for which the IC50 in assay [1] (read-out: IC50) was determined as 54000 nM.

As to `Nc1ncnc2c1c(-c1cc[nH]c1)cn2[C@@H]1O[C@H](CO)[C@@H](O)[C@H]1O`, the IC50 in the assay on C6 is 3680 nM; in the assay on K562 [2], 33 nM; in the assay on SK-MEL-2, 8710 nM; with BV-173 it was 4 nM; in assay [4] it was above 10000 nM; in the assay on PC-3 [5] it was above 10000 nM. Besides, the IC50 with HL-60 is 840 nM; with EL4, 9420 nM; in assay [6], 70 nM; in the assay on BJ, 6090 nM; in assay [7], above 10000 nM; with HPAC it was 68 nM. Further, the IC50 stood at 81 nM in assay [8]; 9 nM in the assay on K562 [9]; 21 nM in the assay on LNCaP; 4050 nM with HT-29; 6310 nM in the assay with MCF7; 6 nM with BT-549 [11]. The IC50 in [12] is 10 nM; with CT26, 17 nM; in the assay with SK-N-AS, above 10000 nM; in the assay on CCRF-CEM, 110 nM; in assay [13] it was 8 nM; in the assay with HeLa, 40 nM. Moreover, the IC50 with L1210 was 84 nM; in the assay with SK-OV-3, above 10000 nM; on Adenosine kinase it was above 5000 nM; in the assay with MDA-MB-231 it was 27 nM. Besides, the GI50 in assay [3] was determined as 4.4 nM; in the assay with PC-3 [10] it was 29 nM; in the assay on A549 it was 5.3 nM; in the assay with NCI-H23, 33 nM; in the assay on HCT-116 it was 5.9 nM; in the assay with MT4, 24 nM. The molecule further displayed a GI50 in the assay with BT-549 [14] of 8 nM.

(Values after ChEMBL document CHEMBL1811802, “Synthesis and significant cytostatic activity of 7-hetaryl-7-deazaadenosines” (J Med Chem, 2011).)
